Measurements of several laboratories.
pEC50, pIC50: −log10 of the molar value.
Effect on: cell growth or viability

`CCOC(=O)c1ccc(N2C(N)=C(C#N)C3(C(=O)Nc4ccccc43)C(C#N)=C2O)cc1` (centres unmarked) gave a viability of 94.2% (HepG2; MTT; 1.56 µM; 24 h).
The viability of `COc1ccc(NC(=O)c2c(Nc3ccccc3)sc(C#N)c2NC(=O)CNc2ccccc2[N+](=O)[O-])cc1` is reported as 84.6% (HepG2; SRB; 10 µM; 48 h).
For `CCOC(=O)c1ccc(-n2c(C)cc(/C=C/c3ccc(OCC)cc3)c(C#N)c2=O)cc1`, the viability was 100% (HepG2; MTT; 3.125 µM; 24 h).
`COc1ccc(NC(=O)c2c(Nc3ccccc3)sc(C#N)c2NC(=O)CNc2ccc(O)cc2)cc1` gave a viability of 53.9% (HepG2; SRB; 100 µM; 48 h).
For `Cc1cc(Nc2ccc(C(=O)N/N=C/c3cccc(Oc4ccccc4)c3)cc2)c2cccc(O)c2n1`, the inhibition was 61% (Huh-7; MTT; 20 µM).
The viability of `CCOC(=O)c1ccc(-n2c(C)cc(/C=C/c3ccc(OC)cc3)c(C#N)c2=O)cc1` is reported as 72.6% (HepG2; MTT; 25 µM; 24 h).
`COc1ccc(NC(=O)c2c(Nc3ccccc3)sc(C(=O)NN=Cc3ccc(C)cc3)c2NC(C)=O)cc1` has a viability of 89.2% (HepG2; SRB; 0.1 µM; 48 h).
For `CCCCCCCCCCCCNC(=S)NCCCC[C@H](NS(C)(=O)=O)C(=O)N[C@H](C)C(=O)N[C@@H](CCCNC(=N)N)C(=O)N1CCOCC1`, the pEC50 was under 4.00 (HEK-293T; MTT; 72 h).
For `COc1ccc(NC(=O)c2c(Nc3ccccc3)sc(C(=O)NN=Cc3ccccc3)c2NC(C)=O)cc1`, the viability was 65.3% (HepG2; SRB; 10 µM; 48 h).
`CCOC(=O)c1ccc(-n2c(C)cc(C)c(C#N)c2=O)cc1` has a viability of 51.2% (HepG2; MTT; 50 µM; 24 h).
`COc1ccc(/C=N/NC(=O)c2ccc(Nc3cc(C)nc4c(O)cccc34)cc2)cc1O` gave an inhibition of 30.2% (Huh-7; MTT; 20 µM).
`CCCCCCCCCCCCNC(=S)NCCCC[C@H](NC(=O)OCc1ccccc1)C(=O)N[C@@H](C)C(=O)N[C@@H](CCCNC(=N)N)C(N)=O` has a pEC50 of 3.92 to 3.99 (HEK-293T; MTT; 72 h).
The GI50 of `C=CC(=O)Nc1cc(-n2c(=O)ccc3cnc4ccc(-c5ccc(NS(C)(=O)=O)cc5)cc4c32)ccc1C` is reported as 1800 nM (Ramos; 48 h).
The pIC50 of `CC(C)C[C@H](NC(=O)[C@H](Cc1ccccc1)NC(=O)c1cnccn1)B(O)O` is reported as 7.77 (NCI-H2009; ATP luminescence).
With `COc1ccc(NC(=O)c2c(Nc3ccccc3)sc(C(=O)NN=Cc3ccc(OC)c(O)c3)c2NC(C)=O)cc1` the viability was 63.7% (HepG2; SRB; 0.1 µM; 48 h).
The inhibition of `Cc1ccc(/C=N/NC(=O)c2ccc(Nc3cc(C)nc4c(O)cccc34)cc2)cc1` is reported as 62.5% (Huh-7; MTT; 20 µM).
`COc1cc(N2CCC(N3CCN(C)CC3)CC2)ccc1Nc1ncc(Cl)c(Nc2ccccc2P(C)(C)=O)n1` has a GI50 of 2760 nM (NCI-H292; ATP luminescence; 72 h).
The inhibition of `CC(=O)Oc1ccc(/C=N/NC(=O)c2ccc(Nc3cc(C)nc4c(O)cccc34)cc2)cc1` is reported as 31.2% (Huh-7; MTT; 20 µM).
For `COc1ccc(NC(=O)c2c(Nc3ccccc3)sc(C#N)c2NC(=O)CNc2ccc([N+](=O)[O-])cc2)cc1`, the viability was 75.2% (HepG2; SRB; 0.1 µM; 48 h).
`COc1cc([C@@H]2c3cc4c(cc3[C@@H](O[C@@H]3O[C@@H]5CO[C@@H](C)O[C@H]5[C@H](O)[C@H]3O)[C@H]3COC(=O)[C@H]23)OCO4)cc(OC)c1O` has a pIC50 of 4.32 (CCD-18Co; MTS; 24 h).
The GI50 of `Cc1c(NC(=O)c2ccc(C(C)(C)C)cc2)cccc1-c1cn(C)c(=O)c(Nc2ccc(C(=O)N3CCOCC3)cc2)n1` is reported as over 10000 nM (Ramos; 48 h).
`COc1ccc(NC(=O)c2c(Nc3ccccc3)sc(C#N)c2NC(=O)CNc2ccccc2Cl)cc1` has a viability of 88.3% (HepG2; SRB; 10 nM; 48 h).
The pIC50 of `COc1cc(Nc2nccc(-c3cnn4nc(OC)ccc34)n2)cc(C(F)(F)F)c1` is reported as 6.35 (NCI-H292; ATP luminescence).
`CCOC(=O)c1ccc(NC(=O)C2=C3C(=Nc4ccccc43)NC2=O)cc1` gave a viability of 68.1% (HepG2; MTT; 12.5 µM; 24 h).
The inhibition of `Cc1cc(Nc2ccc(C(=O)N/N=C/c3ccnc(Cl)c3)cc2)c2cccc(O)c2n1` is reported as 32.9% (Huh-7; MTT; 20 µM).
The CC50 of `c1ccc(-c2csc(NCc3ncccn3)n2)nc1` is reported as over 40 µM (Huh-7).
The inhibition of `Cc1cc(Nc2ccc(C(=O)N/N=C/C3CCCCC3)cc2)c2cccc(O)c2n1` is reported as 41.1% (Huh-7; MTT; 20 µM).
With `CCOC(=O)c1sc(NCc2ncccn2)nc1-c1ccccn1` the CC50 was over 40 µM (Huh-7).
For `Cc1cccc(/C=N/NC(=O)c2ccc(Nc3cc(C)nc4c(O)cccc34)cc2)n1`, the inhibition was 53.1% (Huh-7; MTT; 20 µM).
`CCOCCOCCOCCNC(=S)NCCCC[C@H](NS(C)(=O)=O)C(=O)N[C@@H](C)C(=O)N[C@@H](CCCNC(=N)N)C(N)=O` has a pEC50 of under 4.00 (HEK-293T; MTT; 72 h).
The viability of `COc1ccc(NC(=O)c2c(Nc3ccccc3)sc(C(=O)NN=Cc3cc(OC)c(OC)c(OC)c3)c2NC(C)=O)cc1` is reported as 89.2% (HepG2; SRB; 10 nM; 48 h).
For `Cc1cc(Nc2ccc(C(=O)N/N=C/c3ccc(N(C)C)cc3)cc2)c2cccc(O)c2n1`, the inhibition was 69.9% (Huh-7; MTT; 20 µM).
